A short description of data set [1]: Drug uptake in parent HEK293T cells assessed as increase in mean fluorescence intensity at 10 uM incubated for 1 hr by flow cytometry analysis. Particulars: human, hek-293t; call rule not given here. Type of data set: ADME, cell-based. Summed up:
(§1)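 Flow cytometry of cells exposed to 10 μM compound for 1 h, read as mean fluorescence intensity. Cell lines were OATP1B3-overexpressing HEK-293T (lentiviral transduction, MOI 10), parental HEK-293T, Hep3B, HepG2 and Huh-7.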

A short description of data set [2]: Drug uptake in HEK293T cells expressing OATP1B3 assessed as increase in mean fluorescence intensity at 10 uM incubated for 1 hr by flow cytometry analysis. Type of data set: ADME, cell-based. Particulars: human, hek-293t. An outline of the steps:
as §1

A short description of data set [3]: Drug uptake in human Hep3B cells assessed as increase in mean fluorescence intensity at 10 uM incubated for 1 hr by flow cytometry analysis. Type of data set: ADME, cell-based. As to conditions: hep 3b2, 1 h. An outline of the steps:
as §1
Background: In flow cytometry, cells or beads pass a laser one at a time.

Data set [4] is described as follows: Drug uptake in human HepG2 cells assessed as increase in mean fluorescence intensity at 10 uM incubated for 1 hr by flow cytometry analysis. Type of data set: ADME, cell-based. Particulars: hepg2, 1 h. An outline of the steps: as §1
Data set [5] in a line: Drug uptake in human Huh-7 cells assessed as increase in mean fluorescence intensity at 10 uM incubated for 1 hr by flow cytometry analysis. It is filed as ADME, cell-based. Particulars: huh-7, 1 h. Summed up:
as §1

Data set [6] can be described thus: Drug uptake in parent HEK293T cells by DAPI staining based confocal fluorescence microscopy analysis. Type of data set: ADME, cell-based. As to conditions: human, hek-293t.
Data set [7] in a line: Drug uptake in HEK293T cells expressing OATP1B3 by DAPI staining based confocal fluorescence microscopy analysis. Type of data set: ADME, cell-based. As to conditions: human, hek-293t.
Data set [8] can be described thus: Drug uptake in human Hep3B cells expressing OATP1B3 by DAPI staining based confocal fluorescence microscopy analysis. It is filed as ADME, cell-based. As to conditions: hep 3b2.
Data set [9] can be described thus: Drug uptake in human HepG2 cells expressing OATP1B3 by DAPI staining based confocal fluorescence microscopy analysis. Type of data set: ADME, cell-based.
A short description of data set [10]: Drug uptake in parent HEK293T cells at 10 uM incubated for 1 hr by DAPI staining based flow cytometry analysis. It is filed as ADME, cell-based. Particulars: human, hek-293t.
The nature of data set [11]: Drug uptake in HEK293T cells expressing OATP1B3 at 10 uM incubated for 1 hr by DAPI staining based flow cytometry analysis. It is filed as ADME, cell-based. As to conditions: human, hek-293t.
A short description of data set [12]: Drug uptake in human Hep3B at 10 uM incubated for 1 hr by DAPI staining based flow cytometry analysis. It is filed as ADME, cell-based. Particulars: hep 3b2, 1 h.
Data set [13] can be described thus: Drug uptake in human HepG2 at 10 uM incubated for 1 hr by DAPI staining based flow cytometry analysis. Type of data set: ADME, cell-based. As to conditions: hepg2, 1 h.
A short description of data set [14]: Drug uptake in human HepG2 cells assessed as increase in fluorescence signal at 25 uM incubated for 1 hr by flow cytometry based analysis. Type of data set: ADME, cell-based. Particulars: hepg2, 1 h.
The nature of data set [15]: Drug uptake in human HB17 cells assessed as increase in fluorescence signal at 25 uM incubated for 1 hr by flow cytometry based analysis. Type of data set: ADME, cell-based. Particulars: hb17, 1 h.
Data set [16] is described as follows: Drug uptake in human SH-SY5Y cells assessed as increase in fluorescence signal at 25 uM incubated for 1 hr by flow cytometry based analysis. Type of data set: ADME, cell-based.
Data set [17] can be described thus: Drug uptake in human HepG2 cells assessed as increase in fluorescence signal at 10 to 25 uM incubated for 1 hr by confocal fluorescence microscopy based analysis. It is filed as ADME, cell-based. Particulars: hepg2, 1 h, dose 10-25 µM.
Data set [18] in a line: Drug uptake in human HB17 cells assessed as increase in fluorescence signal at 10 to 25 uM incubated for 1 hr by confocal fluorescence microscopy based analysis. Particulars: hb17, 1 h, dose 10-25 µM. It is filed as ADME, cell-based.
Data set [19] is described as follows: Drug uptake in human SH-SY5Y cells assessed as increase in fluorescence signal at 10 to 25 uM incubated for 1 hr by confocal fluorescence microscopy based analysis. It is filed as ADME, cell-based. As to conditions: dose 10-25 µM.
A short description of data set [20]: Drug uptake in tumor of athymic nude mouse xenografted with human Hep3B cells assessed as tumor to background ratio at 2 mg/kg, iv measured after 4 to 48 hrs by IVIS Lumina imaging system. It is filed as ADME, organism-based, Neoplasm, Hep 3B2. As to conditions: in vivo, time 4-48 hrs. For orientation: Xenograft models place foreign cells or tissue in a host animal.

The nature of data set [21]: Drug uptake tumor of in athymic nude mouse xenografted with human Huh-7 cells assessed as tumor to background ratio at 2 mg/kg, iv measured after 4 to 48 hrs by IVIS Lumina imaging system. Type of data set: ADME, organism-based, Neoplasm. As to conditions: in vivo, time 4-48 hrs.
Data set [22] in a line: Ratio of drug concentration in athymic nude mouse tumor to liver xenografted with human Huh-7 cells assessed as tumor to liver ratio at 2 mg/kg measured after 48 hrs post injection by IVIS Lumina imaging system. Type of data set: ADME, organism-based. As to conditions: in vivo. An outline of the steps: (§2)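 Tumor-to-liver ratio was calculated from ex vivo fluorescence of excised tumors and livers at 48 h after 2 mg/kg intravenous dosing in xenograft-bearing female athymic nude mice.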

The nature of data set [23]: Ratio of drug concentration in athymic nude mouse tumor to liver xenografted with human Hep3B cells assessed as tumor to liver ratio at 2 mg/kg measured after 48 hrs post injection by IVIS Lumina imaging system. It is filed as ADME, organism-based. As to conditions: in vivo. An outline of the steps:
as §2

The nature of data set [24]: Drug uptake in tumor of athymic nude mouse xenografted with human Hep3B cells assessed as increase in tumor signal at 2 mg/kg, iv measured after 48 hrs post injection by IVIS Lumina imaging system. As to conditions: in vivo. Type of data set: ADME, organism-based, Neoplasm, Hep 3B2. Summed up: (§3)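 Female athymic nude mice bearing Hep3B or Huh-7 tumors received 2 mg/kg intravenously. They were imaged by IVIS at 4, 24 and 48 h. Tumors and livers were excised at 48 h for ex vivo fluorescence, with background taken from the neck signal.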

Data set [25] is described as follows: Drug uptake in tumor of athymic nude mouse xenografted with human Huh-7 cells assessed as increase in tumor signal at 2 mg/kg, iv measured after 48 hrs post injection by IVIS Lumina imaging system. Type of data set: ADME, organism-based, Neoplasm. Particulars: in vivo. Summed up: as §3
Data set [26] is described as follows: Drug uptake in liver of athymic nude mouse xenografted with human Hep3B cells assessed as increase in liver signal at 2 mg/kg, iv measured after 48 hrs post injection by IVIS Lumina imaging system. Type of data set: ADME, organism-based, Hep 3B2. As to conditions: in vivo. An outline of the steps:
as §3

Data set [27] is described as follows: Drug uptake in athymic nude mouse liver xenografted with human Huh-7 cells assessed as increase in liver signal at 2 mg/kg, iv measured after 48 hrs post injection by IVIS Lumina imaging system. It is filed as ADME, organism-based. Particulars: in vivo. Summed up: as §3
A short description of data set [28]: Drug uptake in tumor of mouse xenografted with HB66 PDX model assessed as increase in fluorescence signal at 10 mg/kg, iv measured after 72 hrs post injection by IVIS Lumina imaging system. Type of data set: ADME, organism-based, Neoplasm. As to conditions: in vivo. An outline of the steps: (§4)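 Mice with orthotopic HB52 or HB66 hepatoblastoma PDX tumors, and non-tumor-bearing mice, received 10 mg/kg intravenously. Tumor growth was followed by MRI. Mice were imaged by IVIS at 24, 48 and 72 h, then tumors, livers and lungs were analysed ex vivo at 72 h, n = 1.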

Data set [29] in a line: Drug uptake in tumor of mouse xenografted with HB52 PDX model assessed as increase in fluorescence signal at 10 mg/kg, iv measured after 72 hrs post injection by IVIS Lumina imaging system. It is filed as ADME, organism-based, Neoplasm. As to conditions: in vivo. An outline of the steps: as §4
A short description of data set [30]: Drug uptake in liver of mouse xenografted with HB66 PDX model assessed as increase in fluorescence signal at 10 mg/kg, iv measured after 72 hrs post injection by IVIS Lumina imaging system. As to conditions: in vivo. Type of data set: ADME, organism-based. Summed up:
as §4

The nature of data set [31]: Drug uptake in liver of mouse xenografted with HB52 PDX model assessed as increase in fluorescence signal at 10 mg/kg, iv measured after 72 hrs post injection by IVIS Lumina imaging system. Type of data set: ADME, organism-based. As to conditions: in vivo. Summed up: as §4
The nature of data set [32]: Drug uptake in lung of non-tumor bearing mouse assessed as increase in fluorescence signal at 10 mg/kg, iv measured after 72 hrs post injection by IVIS Lumina imaging system. Type of data set: ADME, organism-based. Particulars: in vivo. An outline of the steps: as §4

Each structure is given as a SMILES string.

Regarding `CC1(C)C(/C=C/C=C/C=C/C=C2/N(CCCCS(=O)(=O)[O-])c3ccc(I)cc3C2(C)C)=[N+](CCCCS(=O)(=O)[O-])c2ccc(I)cc21.[Na+]`, the Drug uptake entry in data set [1], in data set [2], in data set [3], in [4] and in data set [5] was “Active” throughout.

For `CC1(C)C(/C=C/C=C/C=C/C=C2/N(CCCCS(=O)(=O)[O-])c3ccc4ccccc4c3C2(C)C)=[N+](CCCCS(=O)(=O)[O-])c2ccc3ccccc3c21.[Na+]` [INDOCYANINE GREEN], the Drug uptake entry in data set [6], in [7], in [8], in data set [9], in [10] and in [11] was “Active” each time. The Drug uptake entry in data set [12] is listed as “Active”; in data set [13] it was “Active”; in data set [14], “Active”; in data set [15] it was “Active”; in data set [16], “Not Active”; in data set [17], “Active”. In addition, the Drug uptake entry in data set [18] is reported as “Active”; in data set [19], “Not Active”. Also, the Ratio turned out to be 2 in data set [20], 2 in [21], 2 in data set [22] and 3 in data set [23].

On to `CC1(C)C(/C=C/C=C/C=C/C=C2/N(CCCCS(=O)(=O)[O-])c3cc(I)ccc3C2(C)C)=[N+](CCCCS(=O)(=O)[O-])c2cc(I)ccc21.[Na+]`, for which the Drug uptake entry in [1], in data set [2], in [3], in [4] and in [5] was “Active” each time.

For `CC1(C)C(/C=C/C=C/C=C/C=C2/N(CCCCS(=O)(=O)[O-])c3cccc(I)c3C2(C)C)=[N+](CCCCS(=O)(=O)[O-])c2ccc3ccccc3c21.[Na+]`, the Drug uptake entry in [1], in data set [2], in [3], in data set [4] and in [5] was “Active” in each case.

On to `CC1(C)C(/C=C/C=C/C=C/C=C2/N(CCCCS(=O)(=O)[O-])c3cccc(I)c3C2(C)C)=[N+](CCCCS(=O)(=O)[O-])c2cccc(I)c21.[Na+]`, for which the Drug uptake result in [24], in data set [1], in data set [2], in data set [3], in data set [4] and in data set [5] was “Active” throughout. For the same molecule, the Drug uptake entry was “Active” in data set [14]; “Active” in data set [15]; “Not Active” in [16]; “Active” in data set [17]; “Active” in data set [18]; “Not Active” in data set [19]. In addition, the Drug uptake entry in [25] was “Active”; in [26] it was “Active”; in data set [27] it was “Active”; in data set [28], “Active”; in data set [29], “Active”; in [30], “Not Active”. Also, the Drug uptake entry in data set [31] and in data set [32] was “Not Active” throughout. For the same molecule, the Ratio in data set [20] is 5; in [21], 2; in data set [22], 2; in data set [23] it was 3.
